# Bioassay records from PubChem BioAssay.
# An excerpt weighted towards active compounds, which were near 2.2% of everything screened.
# HIV Env fusion: blocks HIV Env-driven cell-cell fusion; HeLa-JRFL Env/CEM21 cell fusion, luciferase; inhibition, % at 12.3 µM; 1.1% of 360,000 active; AID 651610;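 active = mean replicate inhibition score of at least 50 and every replicate individually at or above 50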
# NR2E3 ag-1: NR2E3 (human) agonism; 0.12% of 320,000 active; Q9Y5X4; GST-NR2E3/biotin-RetCOR TR-FRET, 1536-well; inhibition of corepressor binding, % at 4.78 µM;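 active = percent inhibition above the cutoff of mean plus 3 SD of all tested compounds, set per screening campaign, cut at about 20% in these data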
# Target sequence (Q9Y5X4 whole entry, looked up): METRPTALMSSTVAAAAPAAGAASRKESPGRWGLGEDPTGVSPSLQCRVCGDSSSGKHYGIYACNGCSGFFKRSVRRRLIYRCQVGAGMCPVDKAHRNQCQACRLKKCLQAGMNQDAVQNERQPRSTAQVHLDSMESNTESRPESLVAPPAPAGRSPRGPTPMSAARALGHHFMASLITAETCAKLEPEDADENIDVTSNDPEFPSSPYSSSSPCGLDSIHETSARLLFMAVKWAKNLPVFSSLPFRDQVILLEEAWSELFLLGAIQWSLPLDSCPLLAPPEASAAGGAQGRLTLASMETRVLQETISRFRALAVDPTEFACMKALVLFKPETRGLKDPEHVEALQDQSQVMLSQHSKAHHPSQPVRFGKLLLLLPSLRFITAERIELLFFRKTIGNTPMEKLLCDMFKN
#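 Material: NR2E3–RetCOR corepressor complex / Incubation: Compound–protein incubation for 5 h at 4 °C / Dosing: compound at 4.8 µM, single dose / Detection: time-resolved FRET / Benchmarks: high control biotin, low control 0.6% DMSO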
# NR2E3 ag-2: human photoreceptor-specific nuclear receptor agonism; Q9Y5X4; CHO-S Gal4-NCOR/VP16-NR2E3 two-hybrid, luciferase; inhibition of corepressor binding, % at 3.98 µM; 0.35% of 360,000 active; AID 602229;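 active = inhibition above the mean of all tested compounds plus 3 SD, cut at about 70% in these data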;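 also: higher means lower luciferase signal from less NR2E3 corepressor binding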
# V-ATPase pH: regulators of yeast V-ATPase proton transport | S. cerevisiae, pHLuorin cytosolic pH fluorescence | response, % at 10 µM | 0.37% of 350,000 active | AID 504577; in the data active = response mostly above about 7.3%, no sharp cut-off; inactive = mostly below about 5.4%; also: actives read high
# FXN GAA850 act: activators of GAA850 frataxin (FXN) promoter. HEK293 lucGAA850 FXN promoter luciferase reporter, 24 h; percent of 10 µM SAHA response. activation, % at 6 µM. 0.56% of 360,000 active. AID 540364;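 active = activation above the average of all compounds screened plus 3 SD, cutoff fixed separately per campaign, cut at about 7.5% in these data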
# GalR3 antag: antagonists of human GalR3. HEK293 GalR3-CNG cAMP membrane potential fluorescence; galR3 body fused to GalR1 C-terminus. 0.44% of 360,000 active. AID 651719. O60755. inhibition, % at 3 µM;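 active = inhibition above the screen-wide average plus 3 SD, cut at about 13% in these data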;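 also: forskolin and galanin both at EC90 stimulate the cells; cAMP rise reported by CNG channel membrane potential dye signal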
# GalR3 antag conf: confirmation of human galanin receptor 3 antagonists. inhibition, % at 3 µM. 59% of 1,600 active. shares compounds with GalR3 antag. HEK293 GalR3 CNG cAMP biosensor, membrane potential fluorescence; galR3 fused to GalR1 carboxy tail; challenged with forskolin and galanin at EC90;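 active = inhibition above the primary screen's cutoff, the mean inhibition of all screened compounds plus 3 SD, cut at about 13% in these data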
# CNG parental: parental cell agonism counter-screen for GalR3 antagonists; shares compounds with GalR3 antag; HEK293-CNG parental cells, cAMP membrane potential fluorescence; normalised: DMSO wells 0%, forskolin wells 100%; activation, % at 3 µM; 10% of 1,600 active; AID 652268; in the data active = activation above about 1.3%
# Numbers stand for hits; – = inactive; · = no result shown.
SMILES,HIV Env fusion,NR2E3 ag-1,NR2E3 ag-2,V-ATPase pH,FXN GAA850 act,GalR3 antag,GalR3 antag conf,CNG parental
Cc1ccc(C(=O)NCCCn2ccnc2)cn1,·,–,–,–,–,·,–,–
C[C@H](CO)N1C[C@H](C)[C@@H](CN(C)S(C)(=O)=O)Oc2ncc(C#CC3CCCCC3)cc2C1=O,–,·,·,·,·,·,·,·
COCCCn1c(-c2ccc(OC)cc2)nc2c1c(=O)[nH]c(=O)n2Cc1ccccc1,–,–,–,–,–,14,–,–
CC(=O)NC(Cc1ccccc1)C(=O)N1CCN(C(=O)c2ccco2)CC1 (stereo not given),·,–,–,–,–,·,·,·
CC(C)c1cc(C(=O)Nc2cc(Cl)ccc2O)no1,–,–,–,–,–,–,·,·
CN(Cc1ccc2c(c1)CCCN2C)C(=O)[C@H]1O[C@@H](n2cnc3c(N)ncnc32)[C@H](O)[C@@H]1O,–,·,–,·,·,42,85,–
COc1ccc(NC(=O)N(C)C[C@@H]2OCCCC[C@H](C)Oc3ccc(NC(=O)Nc4c(C)noc4C)cc3C(=O)N([C@@H](C)CO)C[C@H]2C)cc1,–,·,·,·,·,·,·,·
C[C@@H]1CCCCO[C@H](CN(C)C(=O)c2ccncc2)[C@H](C)CN([C@@H](C)CO)C(=O)c2cc(NC(=O)C3CCCCC3)ccc2O1,–,·,·,·,·,·,·,·
CNC(=O)C[C@@H]1CC[C@H]2[C@@H](COc3ccc(NC(=O)Nc4ccc(C)cc4)cc3C(=O)N2C)O1,–,·,·,·,·,·,·,·
COc1cccc(S(=O)(=O)NCc2ccc(C(=O)Nc3ccc(Cl)c(Cl)c3)cc2)c1,·,–,–,–,–,16.7,54.6,–
CCC(C)C(=O)Nn1c(C2CC2)nc2cc(OC)c(OC)cc2c1=O (stereo not given),–,–,–,–,–,25,29,–
C[C@@H]1CCCCO[C@@H](CN(C)C(=O)Nc2ccc3c(c2)OCO3)[C@H](C)CN([C@@H](C)CO)C(=O)c2cc(NC(=O)Cc3ccccc3)ccc2O1,–,·,·,·,·,·,·,·
COc1cccc(OCC(O)CN2CCC(CN3C(=O)c4cccc5cccc(c45)C3=O)CC2)c1 (stereo not given),–,–,–,–,–,–,·,·
O=C(C[C@@H]1C[C@@H]2c3cc(NC(=O)c4cccnc4)ccc3O[C@@H]2[C@H](CO)O1)NCCN1CCCCC1,–,·,·,·,·,·,·,·
N#Cc1cc(-c2ccccc2)oc1NC(=O)c1ccco1,–,–,–,–,–,29,16,–
CCN(CC(=O)Nc1ccc2c(c1)OCCO2)C(=O)/C=C/c1ccc(F)cc1,–,–,–,–,–,13,28,2.4
CN(C)CCCNS(=O)(=O)c1ccc(N2CCN(Cc3ccc4c(c3)OCO4)CC2)c([N+](=O)[O-])c1,–,–,–,–,–,57,95,–
CC1(C)C(=O)Nc2ccccc2N1C(=O)COC(=O)c1cc(S(=O)(=O)N2CCOCC2)ccc1F,–,–,–,–,–,38.5,16.5,–
CCN1C(=O)[C@H]2[C@@H](c3ccc(C)cc3)N3C(=O)N(c4ccccc4)C(=O)[C@@]3(C)[C@H]2C1=O,–,–,–,–,–,–,·,·
O=C(N/N=C(\c1ccccc1)c1ccccn1)c1ccccc1Cl,–,–,–,–,–,–,·,·
COc1ccc(NC(=O)N[C@@H]2CC[C@@H](CCNC(=O)c3ccccc3F)O[C@H]2CO)cc1,–,·,·,·,·,·,·,·
O=C(Nc1cccc(Br)c1)c1ccc(CN2CCc3ccccc3C2)cc1,–,–,–,–,–,85,107,–
CCCCN(C)CCn1c(=S)[nH]c2ncccc2c1=O,–,–,–,–,–,40.3,–,–
CCOC(=O)c1ccc(Oc2cn[nH]c2-c2ccc(O)cc2O)cc1,–,–,–,–,–,17,–,4.4
CCOC(=O)Cc1csc(NC(=O)Cc2ccccc2)n1,–,–,–,–,–,–,·,·
